Screening data: PubChem BioAssay, several laboratories
Efa HMGR inh – inhibitors of E. faecalis class II HMGR, primary screen, biochemical, Enterococcus faecalis; inhibition, % at 10 µM; AID 1066, 2008; purified E. faecalis HMGR, NADPH absorbance 340 nm kinetic; 190,000 compounds, 0.41% hits;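 active means inhibition above a set limit, the median over all tested compounds plus 3 SD, cut at about 9.5% in these data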;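 further: enzyme runs in reverse so mevalonate oxidation gives rising NADPH absorbance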
PERK inhibitor – block of dimerizer-induced PERK translation repression, primary screen, PERK inhibitor project, CHO PERK-DD cells, SEAP luminescence, HTS | Eukaryotic translation initiation factor 2-alpha kinase 3 (Homo sapiens), Q9NZJ5 | 220,000 compounds, 0.17% hits | CHO PERK-DD fusion, SEAP luminescence translation reporter | inhibition, % at 5.6 µM;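 active means inhibition above the mean inhibition of all tested compounds plus 3 SD, set separately per screening campaign, cut at about 2.9% in these data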;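 further: PERK kinase domain activated by AP20187 dimerizer at 100 nM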
Rad51 HR inh – human RAD51 strand exchange inhibitors, primary screen, biochemical, fluorescence | DNA repair protein RAD51 homolog 1 (Homo sapiens), Q06609 | hRad51 DNA strand exchange, fluorescence dequenching | inhibition, % at 10 µM | 200,000 compounds, 0.085% hits | AID 1385, 2008;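 active means inhibition above 40% at the single screening dose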
Target sequence (Q06609 whole entry, looked up): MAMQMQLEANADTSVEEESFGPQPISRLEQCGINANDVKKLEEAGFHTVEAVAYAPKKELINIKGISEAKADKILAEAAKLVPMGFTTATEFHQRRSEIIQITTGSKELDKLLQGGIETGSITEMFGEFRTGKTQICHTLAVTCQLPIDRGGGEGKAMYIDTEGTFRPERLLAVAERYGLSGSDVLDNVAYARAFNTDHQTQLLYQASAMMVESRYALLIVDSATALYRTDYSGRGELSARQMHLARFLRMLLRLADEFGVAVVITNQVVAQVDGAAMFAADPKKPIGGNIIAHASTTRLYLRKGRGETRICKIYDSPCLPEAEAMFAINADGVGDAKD
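Test system – preformed human Rad51 ssDNA filaments · Reagent – Donor/quencher-labelled 47-bp dsDNA substrate · Incubation – 37 °C 15-min filament assembly, 30-min compound preincubation, 15-min exchange · Signal – FRET fluorescence dequenching, excitation 485 nm, emission 520 nm · Read-out – percent inhibition from fluorescence, normalised to plate control and blank means · Benchmarks – plate control and blank wells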
zVAD death inh – inhibitors of zVAD-triggered necroptosis, primary screen, L929 cells; L929 zVAD necroptosis rescue, ATP luminescence, 24 h; with zVAD 60 µM; viability rescue, % at 10 µM; 220,000 compounds, 0.38% hits; AID 1377, 2008;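 active means activation, scaled between plate controls, above about 75%, limit read from the data; inactive means activation under that limit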
TNF death inh – inhibitors of TNF-alpha triggered necroptosis, primary screen, cell-based, Jurkat FADD-/-, single concentration | activation (protection from cell death), % at 10 µM | 220,000 compounds, 0.068% hits | Jurkat FADD-/- TNF necroptosis rescue, ATP luminescence, 24 h; 0 = TNF only, 100 = no-TNF cells | AID 463075, 2010;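 active means activation, meaning protection from cell death, of at least 50% relative to plate controls; inactive means activation below 50%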;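 further: necroptosis triggered by 40 ng/mL TNF-alpha added together with compound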
Hits are given with their value. In the library only some 1% were active in any assay of this set; here they are far more common.

`Cc1sc(NC(=O)c2cccs2)nc1-c1ccccc1` gave Efa HMGR inh inactive, PERK inhibitor inactive, Rad51 HR inh inactive, zVAD death inh inactive and TNF death inh inactive.
For Cc1ccc(C(C(=O)NC(C)(C)C)N(Cc2ccc3c(c2)OCO3)C(=O)c2ccc(CN3CCOCC3)o2)o1 (centres undefined) the results were Efa HMGR inh 15, PERK inhibitor inactive, Rad51 HR inh inactive, zVAD death inh inactive and TNF death inh inactive.
COc1ccc2nc(NC(=O)CSc3nnc(C)n3N)sc2c1 was read as PERK inhibitor 4.7, Rad51 HR inh inactive, zVAD death inh inactive and TNF death inh inactive.
Screening CCN(CC)CC(=O)Nc1scc2c1c(=O)oc1ccccc12 returned PERK inhibitor inactive, Rad51 HR inh inactive, zVAD death inh inactive and TNF death inh inactive.
Screening CSc1ncccc1C(=O)Nc1ccc(OC(F)(F)F)cc1 returned Efa HMGR inh inactive, PERK inhibitor inactive, Rad51 HR inh inactive, zVAD death inh inactive and TNF death inh inactive.
O=C(Nc1nccs1)c1ccc(S(=O)(=O)c2ccccc2)cc1 was read as Efa HMGR inh inactive, PERK inhibitor inactive, Rad51 HR inh inactive, zVAD death inh inactive and TNF death inh inactive.
Screening O=C(O)CCCN1C(=O)/C(=C\c2ccco2)SC1=S returned Efa HMGR inh 12, PERK inhibitor inactive, Rad51 HR inh inactive, zVAD death inh inactive and TNF death inh inactive.
CN(C)S(=O)(=O)c1cccc(C(=O)Nc2ccc(S(=O)(=O)N3CCCC3)cc2)c1 was read as Efa HMGR inh 14, PERK inhibitor inactive, Rad51 HR inh inactive, zVAD death inh inactive and TNF death inh inactive.
For CC(=O)Nc1ccc2c(c1)n(C)c(=O)n2C the results were Efa HMGR inh inactive, PERK inhibitor inactive, Rad51 HR inh inactive, zVAD death inh inactive and TNF death inh inactive.
`FC(F)(F)c1cnc(Oc2ccccc2-c2nnco2)c(Cl)c1` gave Efa HMGR inh inactive, PERK inhibitor inactive, Rad51 HR inh inactive, zVAD death inh inactive and TNF death inh inactive.
CCN(CC)S(=O)(=O)c1ccc(OC)c(NC(=O)c2cc(=O)[nH]c3ccccc23)c1 was read as Efa HMGR inh inactive, PERK inhibitor inactive, Rad51 HR inh inactive, zVAD death inh inactive and TNF death inh inactive.
For COc1ccc(CCNC(=O)C(NS(=O)(=O)c2ccc3c(c2)CCN3C(C)=O)C(C)C)cc1OC (centres undefined) the results were Efa HMGR inh inactive, PERK inhibitor inactive, zVAD death inh inactive and TNF death inh inactive.
For COC(C(=O)Nc1ccc(S(=O)(=O)N2CCCCC2)cc1)c1ccccc1 (centres undefined) the results were Efa HMGR inh inactive, PERK inhibitor inactive, Rad51 HR inh inactive, zVAD death inh inactive and TNF death inh 60.
Screening CC(C)(C)[C@H]1C=C(C(=O)N2CCN(Cc3ccc4c(c3)OCO4)CC2)O[C@@H](OCc2ccc(CO)cc2)C1 returned Efa HMGR inh 19, PERK inhibitor inactive, Rad51 HR inh inactive, zVAD death inh inactive and TNF death inh inactive.
Screening CCn1cc(C(=O)O)c(=O)c2cc(S(=O)(=O)N(C)C)ccc21 returned Efa HMGR inh inactive, PERK inhibitor 3.2, zVAD death inh inactive and TNF death inh inactive.
For Cc1c([N+](=O)[O-])c(C/C=N/O)nn1C the results were PERK inhibitor inactive, Rad51 HR inh inactive, zVAD death inh inactive and TNF death inh inactive.
Screening COCCN(C(=O)c1ccccc1OC1CCN(S(C)(=O)=O)CC1)C(C)C returned Efa HMGR inh inactive, PERK inhibitor inactive, zVAD death inh inactive and TNF death inh inactive.
Screening CCOc1cc(NC(=O)C2CCCCC2)c(OCC)cc1NC(=O)c1ccccn1 returned Efa HMGR inh inactive, PERK inhibitor inactive, Rad51 HR inh inactive, zVAD death inh inactive and TNF death inh inactive.
`COc1cccc2c1C(CO)N1C(C#N)C3CC(C(=O)O)C(C1C2)N3C` (centres undefined) gave PERK inhibitor 3.7, Rad51 HR inh inactive, zVAD death inh inactive and TNF death inh inactive.
For Cn1cc(CN2CCN(c3ncccn3)CC2)c(-c2cccc(Cl)c2)n1 the results were Efa HMGR inh 9.6, PERK inhibitor inactive, Rad51 HR inh inactive, zVAD death inh inactive and TNF death inh inactive.
Screening O=C(c1ccc2ccccc2n1)N1CCN(c2ccccc2)CC1 returned Efa HMGR inh inactive, PERK inhibitor inactive, Rad51 HR inh inactive, zVAD death inh inactive and TNF death inh inactive.
For Cc1occc1C(=O)N/N=C/C(Br)=C/c1ccccc1 the results were Efa HMGR inh 10, PERK inhibitor inactive, Rad51 HR inh inactive, zVAD death inh inactive and TNF death inh inactive.
COc1ccc2c(c1)O[C@H](c1ccc3c(c1)OCO3)[C@@H](O)C2=O was read as Efa HMGR inh inactive, PERK inhibitor inactive, Rad51 HR inh inactive, zVAD death inh 79 and TNF death inh inactive.
`Cc1ccnc(N/N=C/c2ccccc2)n1` gave Efa HMGR inh inactive, PERK inhibitor inactive, Rad51 HR inh inactive, zVAD death inh inactive and TNF death inh inactive.
For CCn1cc(C(=O)O)c(=O)c2cc(F)c(N3CCN(S(=O)(=O)c4ccc(Br)cc4)CC3)cc21 the results were Efa HMGR inh 10, PERK inhibitor inactive, Rad51 HR inh inactive, zVAD death inh inactive and TNF death inh inactive.
CCCn1c(O)c(N=NC(=O)c2cccnc2)c2cc(Br)ccc21 was read as PERK inhibitor inactive, Rad51 HR inh inactive, zVAD death inh inactive and TNF death inh inactive.
For COc1cc(NC(=O)c2cccnc2SC)cc(OC)c1OC the results were Efa HMGR inh 13, PERK inhibitor inactive, Rad51 HR inh inactive, zVAD death inh inactive and TNF death inh inactive.
For Oc1[nH]c2ccccc2c1N=Nc1ncnc2c1oc1ccccc12 the results were PERK inhibitor inactive, Rad51 HR inh inactive, zVAD death inh inactive and TNF death inh inactive.
For Cn1c(=O)c(C(=O)CSc2ccccc2)c(N)n(Cc2ccccc2)c1=O the results were Efa HMGR inh 14, PERK inhibitor inactive, Rad51 HR inh inactive, zVAD death inh inactive and TNF death inh inactive.
For OCCC1CN(Cc2cccc3nccnc23)CCN1Cc1ccc(F)cc1 (centres undefined) the results were PERK inhibitor inactive, zVAD death inh inactive and TNF death inh inactive.
For COc1ccc(N2C(=O)CC(N3CCC(O)(c4ccc(Cl)cc4)CC3)C2=O)cc1 (centres undefined) the results were Efa HMGR inh inactive, PERK inhibitor inactive, Rad51 HR inh inactive, zVAD death inh inactive and TNF death inh inactive.
